Tests used:
Rattus norvegicus [1] = experiment: Distribution of radioactivity in rat brain region prefrontal cortex 60 min after intravenous administration of iodine labeled compound in absence of blocker in study 1; type: ADME, organism-based; conditions: in vivo, 1 h
Outline: (§1)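 Male Sprague–Dawley rats (250–300 g), ketamine-anesthetized. Blocker (2 mg/kg) or none was given iv 15 min before tail-vein radioligand (10 µCi in 0.2 mL 10% EtOH/saline). Rats were killed at 60 min with im pentobarbital. Brain regions were dissected, weighed and gamma-counted. % dose/g was taken from decay-corrected, background-subtracted counts versus the injected dose.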

Rattus norvegicus [2] = experiment: Distribution of radioactivity in rat thyroid 5 min after intravenous administration of iodine labeled compound; type: ADME, organism-based, Thyroid gland; conditions: in vivo
Outline: (§2)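 Tail-vein injection of [123I]ZIENT (10 μCi in 0.2 mL 10% EtOH/0.9% NaCl, then 0.4 mL saline flush) into ketamine-anaesthetised male Sprague–Dawley rats (225–300 g). Animals were killed by cardiac excision at set times. Organs were excised, rinsed, blotted, weighed and gamma-counted. % dose/g was calculated against diluted aliquots of injectate. Mean ± SE, n=4–5.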

Rattus norvegicus [3] = experiment: Ratio of distribution of radioactivity in rat brain region pons and cerebellum 60 min after intravenous administration of iodine labeled compound in absence of blocker in study 1; type: ADME, organism-based; conditions: in vivo, 1 h
[4] = target: Sodium-dependent dopamine transporter (Homo sapiens, UniProt Q01959); experiment: In vitro competitive binding versus [N-methyl-3H]WIN-35428 in murine kidney cells transfected with cDNA for human dopamine transporter (DAT); type: cell-based
Rattus norvegicus [5] = experiment: Distribution of radioactivity in rat brain 5 min after intravenous administration of iodine labeled compound; type: ADME, organism-based; conditions: in vivo
Rattus norvegicus [6] = experiment: Distribution of radioactivity in rat brain prefrontal cortex 5 min after intravenous administration of iodine labeled compound; type: ADME, organism-based; conditions: in vivo
Outline: (§3)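 Male Sprague–Dawley rats (225–300 g) under ketamine received 10 µCi radioligand iv (tail vein) in 10% EtOH/saline. Hypothalamus, prefrontal cortex, striatum, pons and cerebellum were dissected, weighed and gamma-counted. % injected dose/g was taken from decay-corrected counts versus diluted dose. Mean ± SE and range, n=5 (5, 30 min) or 4 (60, 120 min).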

Rattus norvegicus [7] = experiment: Ratio of distribution of radioactivity in rat brain prefrontal cortex and cerebellum 30 min after intravenous administration of iodine labeled compound; type: ADME, organism-based; conditions: in vivo, 0.5 h
Outline: (§4)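 Male Sprague–Dawley rats (225–300 g) under ketamine anaesthesia were given [123I]ZIENT (10 μCi) in 0.2 mL 10% EtOH/0.9% NaCl into the tail vein, with a saline flush. Hypothalamus, prefrontal cortex, striatum, pons and cerebellum were dissected and gamma-counted. % injected dose/g came from decay-corrected counts against the diluted injected dose, and region/cerebellum ratios were taken from these. Mean ± SE, n=4–5.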

Rattus norvegicus [8] = experiment: Distribution of radioactivity in rat liver 30 min after intravenous administration of iodine labeled compound; type: ADME, organism-based; conditions: in vivo, 0.5 h; outline: as §2
Rattus norvegicus [9] = experiment: Ratio of distribution of radioactivity in rat brain region hypothalamus and cerebellum 60 min after intravenous administration of iodine labeled compound in presence of RTI-113 blocker in study 1; type: ADME, organism-based; conditions: in vivo, 1 h
Rattus norvegicus [10] = experiment: Ratio of distribution of radioactivity in rat brain region striatum and cerebellum 60 min after intravenous administration of iodine labeled compound in presence of reboxetine blocker in study 2; type: ADME, organism-based; conditions: in vivo, 1 h
Rattus norvegicus [11] = experiment: Distribution of radioactivity in rat testis 30 min after intravenous administration of iodine labeled compound; type: ADME, organism-based; conditions: in vivo, 0.5 h; outline: as §2
Rattus norvegicus [12] = experiment: Distribution of radioactivity in rat brain region hypothalamus 60 min after intravenous administration of iodine labeled compound in absence of blocker in study 1; type: ADME, organism-based; conditions: in vivo, 1 h; outline: as §1
Rattus norvegicus [13] = experiment: Distribution of radioactivity in rat heart 60 min after intravenous administration of iodine labeled compound; type: ADME, organism-based; conditions: in vivo, 1 h; outline: as §2
Rattus norvegicus [14] = experiment: Distribution of radioactivity in rat liver 60 min after intravenous administration of iodine labeled compound; type: ADME, organism-based; conditions: in vivo, 1 h; outline: as §2
Rattus norvegicus [15] = experiment: Ratio of distribution of radioactivity in rat brain hypothalamus and cerebellum 120 min after intravenous administration of iodine labeled compound; type: ADME, organism-based; conditions: in vivo, 2 h; outline: as §4
Rattus norvegicus [16] = experiment: Distribution of radioactivity in rat brain striatum 120 min after intravenous administration of iodine labeled compound; type: ADME, organism-based; conditions: in vivo, 2 h; outline: as §4
Rattus norvegicus [17] = experiment: Distribution of radioactivity in rat brain cerebellum 30 min after intravenous administration of iodine labeled compound; type: ADME, organism-based; conditions: in vivo, 0.5 h; outline: as §3
Rattus norvegicus [18] = experiment: Distribution of radioactivity in rat brain cerebellum 5 min after intravenous administration of iodine labeled compound; type: ADME, organism-based; conditions: in vivo; outline: as §3
Rattus norvegicus [19] = experiment: Ratio of distribution of radioactivity in rat brain region hypothalamus and cerebellum 60 min after intravenous administration of iodine labeled compound in presence of reboxetine blocker in study 2; type: ADME, organism-based; conditions: in vivo, 1 h
Rattus norvegicus [20] = experiment: Distribution of radioactivity in rat brain pons 120 min after intravenous administration of iodine labeled compound; type: ADME, organism-based; conditions: in vivo, 2 h; outline: as §3
Rattus norvegicus [21] = experiment: Ratio of distribution of radioactivity in rat brain striatum and cerebellum 60 min after intravenous administration of iodine labeled compound; type: ADME, organism-based; conditions: in vivo, 1 h
Outline: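 Male Sprague–Dawley rats (225–300 g), ketamine anesthesia, injected via tail vein with [123I]ZIENT (10 μCi in 0.2 mL 10% EtOH/0.9% NaCl, 0.4 mL saline flush). Killed at 5, 30, 60 or 120 min. Striatum and cerebellum dissected, weighed, γ-counted. Decay-corrected %injected dose/g taken against diluted injectate. Ratio is striatum over cerebellum. Four or five rats per time point, mean ± standard error.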

Rattus norvegicus [22] = experiment: Distribution of radioactivity in rat brain prefrontal cortex 120 min after intravenous administration of iodine labeled compound; type: ADME, organism-based; conditions: in vivo, 2 h; outline: as §3
Rattus norvegicus [23] = experiment: Distribution of radioactivity in rat brain region striatum 60 min after intravenous administration of iodine labeled compound in absence of blocker in study 1; type: ADME, organism-based; conditions: in vivo, 1 h
Outline: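 Male Sprague–Dawley rats (250–300 g), ketamine-anaesthetised, received [123I]ZIENT (10 μCi) in 0.2 mL 10% ethanol/0.9% NaCl via the tail vein. […] Rats were killed at 60 min with pentobarbital, brain regions dissected and gamma-counted. Values are % dose/g from decay-corrected, background-subtracted counts against the diluted injected dose.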

Rattus norvegicus [24] = experiment: Distribution of radioactivity in rat heart 30 min after intravenous administration of iodine labeled compound; type: ADME, organism-based; conditions: in vivo, 0.5 h; outline: as §2
Rattus norvegicus [25] = experiment: Distribution of radioactivity in rat blood 30 min after intravenous administration of iodine labeled compound; type: ADME, organism-based; conditions: in vivo, 0.5 h
Outline: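 Male Sprague–Dawley rats (225–300 g) under ketamine received 10 µCi radioligand in 0.2 mL 10% EtOH/0.9% NaCl via tail vein, then a saline flush. Killed by cardiac excision at set times. Organs were excised, weighed and gamma-counted. % dose/g was taken against diluted injectate. Mean ± SE and range, n=4 (5 min) or 5 (30–120 min).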

Sodium-dependent dopamine transporter, sequence (Q01959 whole entry): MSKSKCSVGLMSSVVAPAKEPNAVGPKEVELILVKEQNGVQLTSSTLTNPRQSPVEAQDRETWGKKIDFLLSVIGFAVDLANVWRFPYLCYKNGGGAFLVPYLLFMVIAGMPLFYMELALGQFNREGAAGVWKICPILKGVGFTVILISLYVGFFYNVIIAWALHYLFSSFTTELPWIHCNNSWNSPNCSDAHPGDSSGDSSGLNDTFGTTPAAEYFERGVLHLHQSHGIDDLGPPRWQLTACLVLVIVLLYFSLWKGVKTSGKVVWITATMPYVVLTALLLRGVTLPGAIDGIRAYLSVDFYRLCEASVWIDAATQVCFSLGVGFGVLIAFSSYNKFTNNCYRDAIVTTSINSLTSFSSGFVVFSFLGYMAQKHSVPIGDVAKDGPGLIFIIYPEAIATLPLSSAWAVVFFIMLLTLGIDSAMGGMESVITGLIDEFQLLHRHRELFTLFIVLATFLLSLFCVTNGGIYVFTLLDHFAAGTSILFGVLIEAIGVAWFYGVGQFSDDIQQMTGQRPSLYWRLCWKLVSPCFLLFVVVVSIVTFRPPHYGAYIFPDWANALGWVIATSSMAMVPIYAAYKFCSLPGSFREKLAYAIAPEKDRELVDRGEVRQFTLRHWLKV

SMILES: COC(=O)[C@@H]1C2CCC(C[C@@H]1c1ccc(/C=C\I)cc1)N2 (stereo not given in full)
- Distribution (dose/g) (Rattus norvegicus [1]): 0.93%
- Distribution (dose/g) (Rattus norvegicus [2]): 0.17%
- Distribution (dose/g) (Rattus norvegicus [3]): 2.58%
- Ki [4]: 3.47 nM
- Distribution (dose/g) (Rattus norvegicus [5]): 0.83%
- Distribution (dose/g) (Rattus norvegicus [6]): 0.77%
- Distribution (dose/g) (Rattus norvegicus [7]): 2.56%
- Distribution (dose/g) (Rattus norvegicus [8]): 0.31%
- Distribution (dose/g) (Rattus norvegicus [9]): 3.2%
- Distribution (dose/g) (Rattus norvegicus [10]): 3.04%
- Distribution (dose/g) (Rattus norvegicus [11]): 0.34%
- Distribution (dose/g) (Rattus norvegicus [12]): 0.92%
- Distribution (dose/g) (Rattus norvegicus [13]): 0.29%
- Distribution (dose/g) (Rattus norvegicus [14]): 0.22%
- Distribution (dose/g) (Rattus norvegicus [15]): 4.92%
- Distribution (dose/g) (Rattus norvegicus [16]): 0.49%
- Distribution (dose/g) (Rattus norvegicus [17]): 0.32%
- Distribution (dose/g) (Rattus norvegicus [18]): 0.53%
- Distribution (dose/g) (Rattus norvegicus [19]): 2.83%
- Distribution (dose/g) (Rattus norvegicus [20]): 0.4%
- Distribution (dose/g) (Rattus norvegicus [21]): 2.72%
- Distribution (dose/g) (Rattus norvegicus [22]): 0.49%
- Distribution (dose/g) (Rattus norvegicus [23]): 0.76%
- Distribution (dose/g) (Rattus norvegicus [24]): 0.36%
- Distribution (dose/g) (Rattus norvegicus [25]): 0.4%
